Paper PMC2760637 (Journal of molecular recognition : JMR, 2009)
*1 amine or outer side, *2 acyl side, *3 side chain or, on linkers, in order; H or OH if unused. Bridges are numbered along the chain shown (N, C = ends). [ ]: non-standard residue; d: D form. Tyr(OMe) = O-methyl-tyrosine, COc1ccc(C[C@H](N[*:1])C(=O)[*:2])cc1

Legend:
[1] = tested on: classical pathway of complement activation; experiment: Complement inhibition assay; format: biochemical
In short: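 Classical-pathway activation was triggered by antigen–antibody complexes formed on the ELISA plate: an albumin-coated plate bound by a polyclonal anti-ovalbumin antibody. C3b deposited in the presence of the test peptide was detected by ELISA. Percent inhibition was plotted against peptide concentration and fitted to a logistic dose-response function to derive IC50.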

[2] = target: complement C3 (Homo sapiens) (UniProt P01024); experiment: ITC; details: cited from earlier work
[3] = target: complement C3 (Homo sapiens), P01024; experiment: ITC; details: Y4 is O-methyl-Tyr, N-acetyl, C-amide, disulfide C2-C12

Ac-ICV(1MeW)QisoDWGAHRCT [4(1MeW)6(isoD)]
inhibitory activity (in words) ([1]; listed as 4(1MeW)6isoD): lacked inhibitory activity | inhibitory activity (in words) ([1]; listed as 6isoD): complete loss of activity

compstatin 4(5MeW)
Kd [2]: 120 nM

B1: compstatin 4MeY (peptide)
chain: Ac-ICV[Tyr(OMe)]QDWGAHRCT-NH2
modifications: disulfide 2-12
SMILES: CC[C@H](C)[C@H](NC(C)=O)C(=O)N[C@H]1CSSC[C@@H](C(=O)N[C@H](C(N)=O)[C@@H](C)O)NC(=O)[C@H](CCCNC(=N)N)NC(=O)[C@H](Cc2c[nH]cn2)NC(=O)[C@H](C)NC(=O)CNC(=O)[C@H](Cc2c[nH]c3ccccc23)NC(=O)[C@H](CC(=O)O)NC(=O)[C@H](CCC(N)=O)NC(=O)[C@H](Cc2ccc(OC)cc2)NC(=O)[C@H](C(C)C)NC1=O
Kd [3]: 115 nM
